The record followed here is ChEMBL document CHEMBL3102802, “Synthesis, modelling and biological characterization of 3-substituted-1H-indoles as ligands of GluN2B-containing N-methyl-d-aspartate receptors” (Bioorg Med Chem, 2014).

The target of assay [1] is Glutamate receptor ionotropic, NMDA 2B (Rattus norvegicus) (UniProt Q00960). The assay is described as follows: Displacement of [3H]Ifenprodil from NMDA receptor GluN2B subunit in Wistar rat cerebral cortex at 0.1 uM. The class given is tissue-based.
Chain of Glutamate receptor ionotropic, NMDA 2B (Rattus norvegicus) (Q00960 27-1482 limits assumed): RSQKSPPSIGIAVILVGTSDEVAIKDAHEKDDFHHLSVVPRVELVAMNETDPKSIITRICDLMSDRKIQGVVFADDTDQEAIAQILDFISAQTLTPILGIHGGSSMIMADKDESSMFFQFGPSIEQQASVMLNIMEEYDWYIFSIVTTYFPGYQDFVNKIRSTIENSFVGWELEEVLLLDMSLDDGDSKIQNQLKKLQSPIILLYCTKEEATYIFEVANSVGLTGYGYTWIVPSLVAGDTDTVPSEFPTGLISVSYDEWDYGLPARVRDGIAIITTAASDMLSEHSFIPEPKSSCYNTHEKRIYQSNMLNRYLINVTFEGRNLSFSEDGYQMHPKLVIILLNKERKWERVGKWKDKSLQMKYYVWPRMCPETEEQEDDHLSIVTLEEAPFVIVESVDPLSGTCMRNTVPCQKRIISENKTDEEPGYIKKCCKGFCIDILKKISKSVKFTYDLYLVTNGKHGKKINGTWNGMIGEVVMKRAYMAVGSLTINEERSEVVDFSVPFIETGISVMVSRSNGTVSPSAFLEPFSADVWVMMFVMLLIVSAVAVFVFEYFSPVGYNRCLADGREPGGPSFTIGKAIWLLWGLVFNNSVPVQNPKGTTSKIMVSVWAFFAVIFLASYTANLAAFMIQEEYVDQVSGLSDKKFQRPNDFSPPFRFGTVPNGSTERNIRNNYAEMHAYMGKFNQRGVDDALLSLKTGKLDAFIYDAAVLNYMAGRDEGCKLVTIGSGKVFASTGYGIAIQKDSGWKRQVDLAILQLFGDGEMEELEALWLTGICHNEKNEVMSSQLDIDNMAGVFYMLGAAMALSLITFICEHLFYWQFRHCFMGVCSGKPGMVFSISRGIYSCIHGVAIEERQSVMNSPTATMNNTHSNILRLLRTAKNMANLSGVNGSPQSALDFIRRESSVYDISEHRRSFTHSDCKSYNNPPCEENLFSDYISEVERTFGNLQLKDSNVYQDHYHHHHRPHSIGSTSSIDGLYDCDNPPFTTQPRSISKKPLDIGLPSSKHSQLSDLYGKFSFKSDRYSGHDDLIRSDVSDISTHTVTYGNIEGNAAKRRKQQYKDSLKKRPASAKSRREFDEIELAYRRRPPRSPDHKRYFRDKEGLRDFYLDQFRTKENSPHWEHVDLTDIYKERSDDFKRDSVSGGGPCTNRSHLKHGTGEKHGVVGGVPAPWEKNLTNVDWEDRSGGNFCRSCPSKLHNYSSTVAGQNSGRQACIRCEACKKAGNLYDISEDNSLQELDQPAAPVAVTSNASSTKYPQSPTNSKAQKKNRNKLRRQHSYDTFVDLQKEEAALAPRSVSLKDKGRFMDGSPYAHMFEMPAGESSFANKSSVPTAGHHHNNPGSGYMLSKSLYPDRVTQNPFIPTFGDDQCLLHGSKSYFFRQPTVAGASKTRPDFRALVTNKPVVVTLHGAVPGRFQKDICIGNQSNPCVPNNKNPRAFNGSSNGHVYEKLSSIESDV
Assay [2] shares this target. The assay is described as follows: Displacement of [3H]Ifenprodil from NMDA receptor GluN2B subunit in Wistar rat cerebral cortex at 10 uM. The class given is tissue-based.
For assay [3], the target named is Glutamate receptor ionotropic, NMDA 2B (Rattus norvegicus, UniProt Q00960). The assay can be described thus: Displacement of [3H]Ifenprodil from NMDA receptor GluN2B subunit in Wistar rat cerebral cortex. The class given is tissue-based.
Chain of Glutamate receptor ionotropic, NMDA 2B (Rattus norvegicus, UniProt Q00960) (Q00960 whole entry): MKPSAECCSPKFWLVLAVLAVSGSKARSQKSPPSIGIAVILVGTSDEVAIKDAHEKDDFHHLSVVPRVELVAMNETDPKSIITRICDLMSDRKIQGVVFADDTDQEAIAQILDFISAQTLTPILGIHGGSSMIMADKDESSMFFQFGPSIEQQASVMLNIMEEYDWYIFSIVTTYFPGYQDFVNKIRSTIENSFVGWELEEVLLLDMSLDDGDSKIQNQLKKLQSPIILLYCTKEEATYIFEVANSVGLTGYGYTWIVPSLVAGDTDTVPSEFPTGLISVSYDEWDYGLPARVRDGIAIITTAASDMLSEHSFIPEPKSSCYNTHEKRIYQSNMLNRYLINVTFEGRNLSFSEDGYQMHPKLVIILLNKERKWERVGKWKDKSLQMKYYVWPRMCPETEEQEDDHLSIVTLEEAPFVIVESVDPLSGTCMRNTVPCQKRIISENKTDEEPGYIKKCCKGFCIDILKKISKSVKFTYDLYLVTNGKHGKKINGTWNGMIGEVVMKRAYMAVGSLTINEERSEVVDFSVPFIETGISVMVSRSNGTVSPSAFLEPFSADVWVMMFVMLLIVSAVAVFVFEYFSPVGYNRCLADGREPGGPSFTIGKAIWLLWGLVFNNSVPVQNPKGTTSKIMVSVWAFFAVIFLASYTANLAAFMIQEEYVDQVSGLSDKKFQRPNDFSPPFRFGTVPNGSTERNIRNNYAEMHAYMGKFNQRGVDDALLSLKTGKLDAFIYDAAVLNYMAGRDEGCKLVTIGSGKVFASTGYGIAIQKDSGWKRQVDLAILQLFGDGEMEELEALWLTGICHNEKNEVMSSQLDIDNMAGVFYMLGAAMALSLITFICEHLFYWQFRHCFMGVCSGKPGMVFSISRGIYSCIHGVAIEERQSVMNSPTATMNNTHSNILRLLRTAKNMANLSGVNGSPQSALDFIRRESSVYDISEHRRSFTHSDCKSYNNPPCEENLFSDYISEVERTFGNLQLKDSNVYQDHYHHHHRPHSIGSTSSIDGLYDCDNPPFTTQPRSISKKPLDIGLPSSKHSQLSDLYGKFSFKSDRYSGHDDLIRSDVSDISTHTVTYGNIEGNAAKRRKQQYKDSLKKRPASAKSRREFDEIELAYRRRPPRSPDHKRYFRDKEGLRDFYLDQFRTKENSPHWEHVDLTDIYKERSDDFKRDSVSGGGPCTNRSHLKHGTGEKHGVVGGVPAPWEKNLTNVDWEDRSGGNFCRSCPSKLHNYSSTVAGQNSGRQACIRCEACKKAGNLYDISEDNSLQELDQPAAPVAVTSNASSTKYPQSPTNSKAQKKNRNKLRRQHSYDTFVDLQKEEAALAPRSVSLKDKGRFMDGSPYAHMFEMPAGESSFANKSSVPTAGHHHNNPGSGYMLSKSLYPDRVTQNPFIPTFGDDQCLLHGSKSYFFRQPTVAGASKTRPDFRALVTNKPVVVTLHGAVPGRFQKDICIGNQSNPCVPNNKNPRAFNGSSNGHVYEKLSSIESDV
The nature of assay [4]: Antioxidant activity of the compound assessed as inhibition of ABTS radicals after 20 mins by spectrophotometric analysis. The class given is functional. In short, it runs like this: (§1)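 ABTS radical cation generated from ABTS and potassium persulfate in 0.1 M phosphate buffer pH 7.0, left 16 h in the dark at room temperature. Blank absorbance at 734 nm adjusted to about 1.0. Samples from 2 mM stocks in MeOH/phosphate buffer 1:1. A734 read at room temperature after exactly 20 min. %inhibition = (Ablank − Asample)/Ablank, mean of triplicates.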

A short description of assay [5]: Antioxidant activity of the compound assessed as inhibition of ABTS radicals at 33 uM after 20 mins by spectrophotometric analysis. The class given is functional.
Assay [6] can be described thus: Antioxidant activity of the compound assessed as inhibition of ABTS radicals at 9 uM after 20 mins by spectrophotometric analysis. The class given is functional. In short, it runs like this:
as §1

The target of assay [7] is Glutamate receptor ionotropic, NMDA 2B (Homo sapiens, UniProt Q05586+Q13224). The assay is described as follows: Inhibition of NMDA receptor GluN2B subunit (unknown origin).
Assay [8] is described as follows: Antioxidant activity of the compound assessed as inhibition of ABTS radicals at 17 uM after 20 mins by spectrophotometric analysis. The class given is functional. In short, it runs like this: as §1
Assay [9] has as its system Mus musculus. The assay can be described thus: Anticonvulsant activity in ip dosed sound-induced DBA/2 mouse seizure model assessed as tonus phase latency. The class given is functional. The note with it: DBA/2, ip. Put shortly:
(§2)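 DBA/2 mice (8–12 g, 22–25 days old, either sex), groups of 10. Compound given ip at 0.1 mL/10 g in 50% DMSO/50% saline; vehicle controls. Auditory stimulus (12–16 kHz, 109 dB) applied 30 min later for 60 s or until tonic extension, after 60 s habituation. Latency to and incidence of seizure phases scored; Fisher's exact test. ED50 by Litchfield–Wilcoxon.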

Assay [10] has as its system Mus musculus. The assay can be described thus: Anticonvulsant activity in ip dosed sound-induced DBA/2 mouse seizure model assessed as clonus phase latency. The note with it: DBA/2, ip. The class given is functional. Put shortly:
as §2

For assay [11], the target named is Glutamate receptor ionotropic, NMDA 2B (Mus musculus) (UniProt Q01097). The assay can be described thus: Antagonist activity at NMDA receptor GluN2B subunit in FVB mouse CA1 pyramidal neurons assessed as reversible reduction of excitatory post synaptic current amplitude at 50 nM at holding potential of -60 mV measured for 5 mins by patch clamp technique in presence of Mg2+free ACSF relative to control. The class given is cell-based. Details: scale not given: the % may be the effect or the level left. Particulars: Pyramidal neuron. Put shortly:
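Whole-cell recordings of NMDA receptor-mediated EPSCs in mouse hippocampal slices, with glycine (10 µM) and bicuculline (5 µM) in the bath. Compound applied for 5 min, then washed out. EPSC amplitude taken as peak minus baseline and measured over 5 min in control and in drug for each neuron. Expressed as % of control, n = 4; unpaired Student's t test.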

Structures are written as SMILES.

Chain of Glutamate receptor ionotropic, NMDA 2B (Mus musculus) (Q01097 whole entry): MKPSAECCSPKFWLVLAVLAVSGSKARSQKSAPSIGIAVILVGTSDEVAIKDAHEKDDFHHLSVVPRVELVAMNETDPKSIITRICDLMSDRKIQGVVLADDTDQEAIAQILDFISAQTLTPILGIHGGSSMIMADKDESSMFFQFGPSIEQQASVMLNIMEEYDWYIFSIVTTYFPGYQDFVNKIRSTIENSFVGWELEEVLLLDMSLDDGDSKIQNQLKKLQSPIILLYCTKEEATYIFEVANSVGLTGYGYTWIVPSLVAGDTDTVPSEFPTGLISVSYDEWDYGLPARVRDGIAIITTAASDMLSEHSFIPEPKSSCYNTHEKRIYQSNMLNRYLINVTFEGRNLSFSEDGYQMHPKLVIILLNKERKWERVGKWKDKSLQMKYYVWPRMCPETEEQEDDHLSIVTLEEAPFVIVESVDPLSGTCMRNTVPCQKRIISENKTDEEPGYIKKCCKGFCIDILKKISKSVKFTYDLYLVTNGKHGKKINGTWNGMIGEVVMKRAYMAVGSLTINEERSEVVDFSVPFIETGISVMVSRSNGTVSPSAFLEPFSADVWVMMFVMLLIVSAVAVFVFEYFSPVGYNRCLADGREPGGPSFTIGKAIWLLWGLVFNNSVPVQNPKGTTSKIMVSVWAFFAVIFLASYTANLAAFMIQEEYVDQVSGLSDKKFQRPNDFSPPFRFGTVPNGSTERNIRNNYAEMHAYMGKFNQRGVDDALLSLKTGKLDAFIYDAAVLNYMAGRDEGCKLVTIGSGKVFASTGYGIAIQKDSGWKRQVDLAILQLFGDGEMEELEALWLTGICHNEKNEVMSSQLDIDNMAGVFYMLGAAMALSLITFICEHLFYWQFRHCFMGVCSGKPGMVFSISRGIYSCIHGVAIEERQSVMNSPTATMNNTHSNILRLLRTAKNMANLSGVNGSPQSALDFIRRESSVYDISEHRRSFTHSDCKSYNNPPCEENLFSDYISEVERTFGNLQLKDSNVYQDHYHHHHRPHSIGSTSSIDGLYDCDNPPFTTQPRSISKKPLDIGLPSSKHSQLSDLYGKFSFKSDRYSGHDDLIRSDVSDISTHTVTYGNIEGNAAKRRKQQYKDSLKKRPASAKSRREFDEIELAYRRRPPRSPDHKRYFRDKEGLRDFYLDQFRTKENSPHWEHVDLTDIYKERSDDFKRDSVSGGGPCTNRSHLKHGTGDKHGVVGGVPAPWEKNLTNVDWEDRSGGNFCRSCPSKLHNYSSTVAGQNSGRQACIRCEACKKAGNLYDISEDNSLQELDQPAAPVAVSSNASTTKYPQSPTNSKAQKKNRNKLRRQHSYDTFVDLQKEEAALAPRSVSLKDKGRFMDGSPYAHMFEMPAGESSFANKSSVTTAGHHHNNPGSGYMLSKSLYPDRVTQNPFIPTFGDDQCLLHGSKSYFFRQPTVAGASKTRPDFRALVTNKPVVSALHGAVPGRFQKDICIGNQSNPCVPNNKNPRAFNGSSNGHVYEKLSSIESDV

For the compound `O=C(C(=O)N1CCC(Cc2ccc(F)cc2)CC1)c1c[nH]c2ccc(O)cc12`, in assay [1], the inhibition turned out to be 11%.
Still for that read-out and setting: to `O=C(C(=O)N1CCC(Cc2ccc(F)cc2)CC1)c1c[nH]c2cc(O)c(O)cc12` belongs 38%; to `O=C(C(=O)N1CCC(Cc2ccccc2)CC1)c1c[nH]c2cc(O)c(O)cc12`, 40%.
For `COc1ccc2[nH]cc(C(=O)C(=O)N3CCC(Cc4ccc(F)cc4)CC3)c2c1`, the inhibition in assay [2] was found to be 35%.
In the case of `CS(=O)(=O)Nc1ccc2c(C(=O)C(=O)N3CCC(Cc4ccc(F)cc4)CC3)c[nH]c2c1`, the half-maximal inhibitory concentration (IC50) in assay [3] was 18 nM. In addition, the inhibition in [1] turned out to be 67%.
`c1ccc2[nH]ccc2c1`: the values for the inhibition result in [4] and in assay [5] were “Dose-dependent effect” and 25.6%, respectively.
Compound `CS(=O)(=O)Nc1ccc2[nH]cc(C(=O)CN3CCC(Cc4ccc(F)cc4)CC3)c2c1` came in with an inhibition in [1] of 10%.
Consider `O=C(CN1CCC(Cc2ccc(F)cc2)CC1)c1c[nH]c2cc(O)ccc12`, for which the half-maximal inhibitory concentration (IC50) in assay [3] was 9.1 nM. For the same compound, the inhibition in assay [1] was determined as 82%.
In turn, `CS(=O)(=O)Nc1ccc2[nH]cc(C(=O)C(=O)N3CCC(Cc4ccc(F)cc4)CC3)c2c1` returned an inhibition in assay [1] of 4%.
In assay [1], `Nc1ccc2[nH]cc(C(=O)CN3CCC(Cc4ccc(F)cc4)CC3)c2c1` returned an inhibition of 33%.
Consider `Oc1ccc2[nH]ccc2c1`, for which the inhibition entry was “Dose-dependent effect” in assay [4], 79.8% in assay [6] and more than 90.1% in [5].
In the case of `Oc1ccc2cc[nH]c2c1`, the figures for the inhibition entry in assay [4], in [6] and in assay [5] were “Dose-dependent effect”, 83% and more than 89.8%, respectively.
`O=C(CN1CCC(Cc2ccccc2)CC1)c1c[nH]c2ccccc12` returned a concentration for half-maximal inhibition (IC50) in assay [7] of 769 nM.
Consider `O=C(O)/C=C/c1ccc(O)c(O)c1`, for which the inhibition entry in assay [4] is “Dose-dependent effect”; in assay [8] it was 71.5%; in assay [5], more than 93.4%.
In assay [1], `COc1ccc2c(C(=O)C(=O)N3CCC(Cc4ccc(F)cc4)CC3)c[nH]c2c1` gave an inhibition of 27%.
The compound `O=C(C(=O)N1CCC(Cc2ccc(F)cc2)CC1)c1c[nH]c2cc(O)ccc12` came in with an IC50 in assay [3] of 20 nM. Moreover, the inhibition in assay [1] was found to be 61%.
For `COc1ccc2[nH]cc(C(=O)CN3CCC(Cc4ccc(F)cc4)CC3)c2c1`, the inhibition in [2] was found to be 73%.
`COc1ccc2c(C(=O)CN3CCC(Cc4ccc(F)cc4)CC3)c[nH]c2c1`: the inhibition in assay [2] came out at 82%.
`COc1cc2[nH]cc(C(=O)CN3CCC(Cc4ccccc4)CC3)c2cc1OC` displayed an inhibition in [1] of 1%.
With `CS(=O)(=O)Nc1ccc2c(C(=O)CN3CCC(Cc4ccc(F)cc4)CC3)c[nH]c2c1`, the half-maximal inhibitory concentration (IC50) in assay [3] is 9.4 nM. For the same compound, the inhibition in [1] turned out to be 81%.
With `O=C(CN1CCC(Cc2ccccc2)CC1)c1c[nH]c2cc(O)c(O)cc12`, the ED50 turned out to be 76.7 µmol/kg in the assay on Mus musculus [9] and 89.4 µmol/kg in the assay with Mus musculus [10]. For the same compound, the Activity in assay [11] was found to be 57%. This compound gave an IC50 in assay [3] of 5.5 nM. Moreover, the inhibition in [1] is 91%.
Compound `Nc1ccc2c(C(=O)CN3CCC(Cc4ccc(F)cc4)CC3)c[nH]c2c1` had an inhibition in [1] of 12%.
In the case of `Oc1cc2cc[nH]c2cc1O`, the values for the inhibition entry in assay [4], in assay [6] and in assay [8] were “Dose-dependent effect”, 54.4% and more than 84.4%, respectively.
In assay [3], `O=C(CN1CCC(Cc2ccc(F)cc2)CC1)c1c[nH]c2cc(O)c(O)cc12` showed a 50% inhibitory concentration (IC50) of 30 nM. Besides, in [1], the inhibition came to 84%.
Consider `COc1cc2[nH]cc(C(=O)C(=O)N3CCC(Cc4ccccc4)CC3)c2cc1OC`, for which the inhibition in [2] amounted to 9%.
`O=C(O)c1cc(O)c(O)c(O)c1`: the inhibition entry was “Dose-dependent effect” in assay [4], 61.6% in assay [6], more than 94.1% in assay [8] and more than 93.9% in assay [5].
Take `O=C(CN1CCC(Cc2ccc(F)cc2)CC1)c1c[nH]c2ccc(O)cc12`: the IC50 in assay [3] was 51 nM. Moreover, the inhibition in assay [1] amounted to 60%.
